# Reference: PubChem BioAssay AID588621 (Sanford-Burnham Center for Chemical Genomics, 2011)
# The campaign covered roughly 360,000 compounds. About 890 (0.25%) were called active. Only a selection was taken, and actives are over-represented in it overall. A number with no mark means an inactive call.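 The calls were made as follows: active = inhibition at 20 µM, scaled per plate between control wells, above about 37% (limit read from the data); inactive = the rest.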
# Biological target: Tyrosine-protein phosphatase non-receptor type 5 (Homo sapiens) (UniProt P54829)
# Assay: inhibition of human PTPN5 enzyme activity – biochemical, fluorescence intensity, uHTS, primary screen (AID 588621);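 also: 0% = DMSO with enzyme and substrate and 100% = substrate only without enzyme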
# Details: recombinant STEP, OMFP fluorogenic substrate, at 20 µM, active compounds read high
# How it was run: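 Assay system: isolated STEP enzyme. Buffer or medium: pH 6.0 Bis-Tris with DTT and Tween 20. Also added: fluorogenic phosphatase substrate OMFP at 25 µM final. Dosing: 20 µM, 1% DMSO. Timing: 20 min reaction, room temperature, in the dark. Measured by: fluorescence intensity, excitation 480 nm, emission 540 nm. Evaluation: normalized % inhibition.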
# Tyrosine-protein phosphatase non-receptor type 5 (Homo sapiens), sequence (P54829 whole entry, looked up): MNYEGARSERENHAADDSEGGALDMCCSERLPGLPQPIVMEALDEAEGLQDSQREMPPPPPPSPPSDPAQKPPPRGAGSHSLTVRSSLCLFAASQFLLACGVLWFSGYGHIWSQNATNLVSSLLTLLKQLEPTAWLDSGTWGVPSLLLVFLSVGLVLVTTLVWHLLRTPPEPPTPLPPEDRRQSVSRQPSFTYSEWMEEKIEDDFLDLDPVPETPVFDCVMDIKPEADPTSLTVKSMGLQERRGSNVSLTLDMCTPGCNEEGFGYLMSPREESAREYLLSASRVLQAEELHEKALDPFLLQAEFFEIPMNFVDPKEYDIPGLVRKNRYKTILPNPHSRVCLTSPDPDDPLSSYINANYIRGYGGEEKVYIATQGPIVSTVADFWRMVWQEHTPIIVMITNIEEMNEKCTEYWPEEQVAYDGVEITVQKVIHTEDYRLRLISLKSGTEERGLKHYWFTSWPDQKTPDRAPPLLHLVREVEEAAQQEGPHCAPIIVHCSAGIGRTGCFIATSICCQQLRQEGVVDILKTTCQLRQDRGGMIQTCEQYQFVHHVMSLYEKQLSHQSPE
row,SMILES,inhibition
1,CSc1nnc(C2CCCN(CC(=O)Nc3ccccc3N3CCOCC3)C2)n1C(C)C (stereo not drawn),7.7%
2,COc1ccc(CCNc2cc(C)nc3c(-c4ccc(Cl)cc4)c(C)nn23)cc1OC,-0.7%
3,O=c1nc(N2CCOCC2)nc2n1CCO2,4.3%
4,O=C(CCN1C(=O)c2ccncc2C1=O)Nc1cc(F)ccc1F,-2.7%
5,O=C1OCCC1=COCCCCOC=C1CCOC1=O,0.1%
6,Cc1ccnc(NS(=O)(=O)c2ccc(NC(=O)c3ccc(S(=O)(=O)N(C)C)cc3)cc2)n1,10.2%
7,O=C(COC(=O)/C=C/c1ccc(Br)o1)Nc1cccc(S(=O)(=O)N2CCOCC2)c1,2.1%
8,COc1cc(/C=C/C(=O)OCC(=O)N2CCOCC2)ccc1OCC#N,1.1%
9,Cc1c(CCC(=O)O)c(=O)oc2c(C)c(OCc3ccccc3Cl)ccc12,98.9% (active)
10,CNc1[nH]ncc1[N+](=O)[O-],-1.1%
11,Cc1ccc(C(=O)N(CC(=O)NC2CCCC2)c2ccc(F)cc2)s1,-0.9%
12,COc1ccc2c(c1)CCc1c(C(=O)N3CCc4ccccc4C3)noc1-2,-1%
13,CNC(=O)NC(=O)C(OC(=O)c1cccc(S(=O)(=O)N2CCCCC2)c1)c1ccccc1 (stereo not drawn),-0.2%
14,C=CC1=C(C(=O)O)N2C(=O)[C@@H](NC(=O)/C(=N/OCC(=O)O)c3csc(N)n3)[C@H]2SC1,97.4% (active)
15,O=C(/C=C/Nc1ccc(S(=O)(=O)Nc2cnc3ccccc3n2)cc1)c1cccnc1,5.4%
16,N#Cc1ccc(C(=O)Nc2cccc3cccnc23)c(F)c1,97.4% (active)
17,COc1ccc(/C=N/Nc2ccccc2C(=O)O)cc1,42.5% (active)
18,CC(Oc1ccc(Cl)cc1)c1ccnn1S(C)(=O)=O (stereo not drawn),-1.9%
19,O=C(NCc1ccc(F)cc1)c1cc(C2CCCCN2C(=O)c2ccccn2)on1 (stereo not drawn),-0.8%
20,COC(=O)c1cc2occc2n1Cc1nc(-c2ccccc2C)oc1C,-0.6%
21,CC1=CC(C)(C)NC(=S)N1c1ccccc1,-2.2%
22,Cc1csc2nc(COC(=O)c3cccc(N(C)C)c3)cc(=O)n12,-2.7%
23,CC1CN(C(=O)COC(=O)c2cccc(NS(=O)(=O)c3ccccc3)c2)CC(C)O1 (stereo not drawn),0.4%
24,O=C(c1cc2ccccc2s1)N1CCN(c2ccccn2)CC1,-0.1%
25,Cc1c(CCC(=O)O)c(=O)oc2cc(OCc3ccc(Br)cc3)ccc12,5.4%
26,CCC1(C)N(O)C(C)(C)C(c2ccc(OC)cc2)=[N+]1[O-] (stereo not drawn),-1.7%

row,SMILES,inhibition
1,Cc1ccc(S(=O)(=O)c2c[nH]c3ccc(C)cc3c2=O)cc1,-0.1%
2,CNc1cncc(-c2ccc(NS(C)(=O)=O)cc2)n1,4.2%
3,Cc1ccc(-n2c(C)cc(/C=C(\C#N)C(=O)NCC3CCCO3)c2C)cc1 (stereo not drawn),0.4%
4,CCc1ccc(NC(=O)CS(=O)CC(=O)NCCCc2ccccc2)cc1 (stereo not drawn),41.6% (active)
5,O=C(O)c1ccc(NS(=O)(=O)c2cccc3nsnc23)cc1,1.7%
6,COc1cccc(/C=N/NC(=O)c2[nH]nc3c2CCc2ccccc2-3)c1O,80% (active)
7,COc1cccc(-c2cnc(C(O)c3ccccc3OC)[nH]2)c1 (stereo not drawn),-2.4%
8,CCC(=O)c1cc2c(cc1NC(=O)c1cccs1)OCCO2,-2.5%
9,O=C(CCc1ccccc1)Nc1ccc(NC(=O)C2CC2)nc1,-2.6%
10,COCc1c(C(=O)N/N=C(\C)c2ccncc2)nnn1-c1nonc1N,-0.3%
11,C=CCO/N=C(\C)c1c(O)c(C)c(-c2ccccc2)n(-c2ccccc2)c1=O,6.7%
12,COc1ccc2[nH]c3nc(SCC(=O)NC4CC4)nnc3c2c1,-4.6%
13,COCCNC(=O)Nc1ccc2nc(-c3ccco3)c(-c3ccco3)nc2c1,60.1% (active)
14,Cc1ccc(CNC(=O)CSc2nnc3c(n2)[nH]c2ccc(F)cc23)cc1,96.1% (active)
15,Cc1ccc(C(=O)NCC(=O)OCc2nnc(-c3ccccc3)o2)cc1,-0.5%
16,S=C(c1ccc(-c2ccccc2)o1)N1CCCCC1,10%
17,COCc1c(C(=O)N/N=C/C2CC=CCC2)nnn1-c1nonc1N (stereo not drawn),44.4% (active)
18,O=C(CCS(=O)(=O)c1ccc2c(c1)NC(=O)CS2)NCc1ccccc1Cl,1.6%
19,COc1ccc(NC(=O)c2ccco2)cc1NC(=O)c1ccc(C#N)cc1F,-1.6%
20,O=S(=O)(Nc1ccccc1Cl)c1cccc2nsnc12,52.9% (active)
21,Cc1ccn2c(-c3csc(Nc4ccc(C(=O)O)cc4)n3)c(C)nc2c1,41.9% (active)
22,Cc1ccc(NC(=O)COc2ccc(/C=N\NC(=O)c3cccnc3)cc2)cc1C,93% (active)
23,CCc1nc2oc3ccccc3c(=O)c2c(=O)n1Cc1ccc(OC)cc1,0.4%
24,COc1ccc(CCNC(=O)c2ccc(CS(=O)(=O)c3ccc(Br)cc3)o2)cc1OC,-1.6%
25,Cc1ccc(C(C)(C)C)c(OCCCCN2CCCC2)c1,-0.8%
26,COc1ccc(-c2c(-c3cc(OC)cc(OC)c3)n(C)c3ccc(-c4ccn[nH]4)cc23)cc1,-1.9%

row,SMILES,inhibition
1,CCOC(=O)c1c(-n2cnnn2)sc(C)c1C,0.1%
2,O=C(COc1cccc(F)c1)Oc1ccc(C(=O)c2ccccc2)cc1,89.8% (active)
3,CCO[C@H]1OC(C(=O)N2CCCCCCC2)=C[C@@H](c2ccc(C(F)(F)F)cc2)[C@@H]1CCCO,0.1%
4,COc1ccc(-c2cc(C(F)(F)F)nc(S(C)(=O)=O)n2)cc1OC,0.2%
5,CC1=C(C(=O)N2CCOCC2)CC(CC(=O)NCCCN(C)C)C(=O)N1Cc1ccc(C(C)(C)C)cc1 (stereo not drawn),-2.8%
6,CCCCOc1ccc(NC(=O)[C@@H]2CCCN2C(=O)C2CCN(S(=O)(=O)c3ccc(C)cc3)CC2)cc1,-0.4%
7,O=C1CCC(CCC(=O)N2CCCC(C(=O)c3ccc(Cl)cc3)C2)=NN1 (stereo not drawn),-3.2%
8,CN1CCN(C(=O)c2ccccc2NC(=O)COc2ccccc2Cl)CC1,-2.4%
9,COc1cc(OC)c(-n2cc(-c3ccc(Cl)cc3)[nH]c2=O)cc1Cl,0.7%
10,O=S(=O)(NCC1CN(S(=O)(=O)c2ccc3c(c2)OCCO3)C1)c1c(F)cccc1F,-0.5%
11,CCCC(=O)N1CCC1(C)C(=O)NCc1ccc(C(C)C)cc1 (stereo not drawn),1.5%
12,CCc1nc2c(OCCC3CCCCC3)cccn2c1N(C)C(=O)c1ccco1,4.5%
13,COc1ccc(CCNC(=O)Nc2ccc3c(c2)c(=O)n(C)n3C)cc1OC,1.1%
14,Cc1cc2nc(C)n(CCCNC(=O)Nc3ccccc3)c2cc1C,-3.8%
15,Cc1ccc(-c2csc(N3CCN(c4cc5c(cc4Cl)nc(-c4ccncc4)n5CCOCCO)CC3)n2)cc1,2.3%
16,CCn1c(/C=N/NC(=O)c2ccc(OC)cc2)nc2ccccc21,2.2%
17,Cc1ccn2c(=O)nc(SCC(=O)NCc3ccc(F)cc3)nc2c1,0.1%
18,CCc1cccc(NC(=S)N(CCN(C)C)C2CCN(C(C)C)CC2)c1,4.4%
19,O=C(c1c(F)cccc1Cl)N1CCN(c2ccccn2)CC1,-1.8%
20,CN(C)Cc1c(O)ccc2c(=O)c(-c3ccccc3Cl)coc12,0.4%
21,COc1cccc(NC(=O)CN(C)C(=O)CSC(=S)N2CCCC2)c1,-1.5%
22,c1ccc(-c2ccnc3nc(-n4cccc4)nn23)cc1,-3.2%
23,Cn1ncc(Br)c1C(=O)NC1CCCC1,-1.6%
24,CN(C(=O)CSc1nnc(N)s1)c1c(N)n(Cc2ccccc2)c(=O)[nH]c1=O,2%
25,Cc1ccc(F)cc1NC(=O)N1CCCN(c2ccc(C(F)(F)F)cn2)CC1,-0.3%
26,CSc1ccc(C#N)cc1NC(=O)c1ccc(Cl)cc1,-9.6%
